Compound activity deposited in PubChem BioAssay by several laboratories.
Only some compounds are listed: those with a hit (about 2.5% of all), similar ones and a draw of the others.
Platelet DG rel – modulates dense granule release in human platelets | human platelet-rich plasma, SFLLRN dense granule ATP release, luminescence | inhibition, %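 (compounds screened at 7.5 µM in platelet-rich plasma)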 | 300,000 tested, 0.22% active | AID 1663;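 active means mean replicate score, as percent of positive control, at or above 50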
TRPC4 act – activators of mouse TRPC4 channel; Q9QUQ5; HEK293 TRPC4beta/mu-opioid, Fluo4 calcium fluorescence; active compounds read high; B-score at 10 µM; 310,000 tested, 0.49% active; AID 2237;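 active means B-score above 5 SD of library B-scores, and initial fluorescence ratio not above library mean plus 5 SD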;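 further: positive B-score marks a calcium rise read as TRPC4 activation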
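Technique: kinetic Fluo4 calcium fluorescence; Test system: TRPC4beta and mu-opioid receptor HEK293 stable cells; Measure: B-scored integrated calcium fluorescence ratio; Benchmarks: low control buffer alone, high control maximal DAMGO; Schedule: 45 min room-temperature Fluo4 loading, 110 s read.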
TRPC4 potent – TRPC4 (mouse) allosteric potentiation; HEK293 TRPC4beta/mu-opioid, DAMGO EC20, Fluo-4 Ca2+ flux; active compounds read high; 310,000 tested, 0.42% active; AID 2227; B-score at 10 µM;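 active means B-score of calcium response area above 5 SD of library B-scores, with initial fluorescence ratio within 5 SD of library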;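 further: B-score of integrated fluorescence ratio over time as area under calcium response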
TRPC6 activator – activates the mouse TRPC6 cation channel | Q61143 | HEK293-TRPC6 membrane potential dye fluorescence; active compounds read high | B-score at 10 µM | 310,000 tested, 0.13% active | AID 2550;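 active means B-score of the integrated fluorescence ratio above library mean plus 3 SD, and starting fluorescence ratio within library mean plus 5 SD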;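 further: higher score means more depolarization so channel activation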
Target sequence (Q61143 whole entry, looked up): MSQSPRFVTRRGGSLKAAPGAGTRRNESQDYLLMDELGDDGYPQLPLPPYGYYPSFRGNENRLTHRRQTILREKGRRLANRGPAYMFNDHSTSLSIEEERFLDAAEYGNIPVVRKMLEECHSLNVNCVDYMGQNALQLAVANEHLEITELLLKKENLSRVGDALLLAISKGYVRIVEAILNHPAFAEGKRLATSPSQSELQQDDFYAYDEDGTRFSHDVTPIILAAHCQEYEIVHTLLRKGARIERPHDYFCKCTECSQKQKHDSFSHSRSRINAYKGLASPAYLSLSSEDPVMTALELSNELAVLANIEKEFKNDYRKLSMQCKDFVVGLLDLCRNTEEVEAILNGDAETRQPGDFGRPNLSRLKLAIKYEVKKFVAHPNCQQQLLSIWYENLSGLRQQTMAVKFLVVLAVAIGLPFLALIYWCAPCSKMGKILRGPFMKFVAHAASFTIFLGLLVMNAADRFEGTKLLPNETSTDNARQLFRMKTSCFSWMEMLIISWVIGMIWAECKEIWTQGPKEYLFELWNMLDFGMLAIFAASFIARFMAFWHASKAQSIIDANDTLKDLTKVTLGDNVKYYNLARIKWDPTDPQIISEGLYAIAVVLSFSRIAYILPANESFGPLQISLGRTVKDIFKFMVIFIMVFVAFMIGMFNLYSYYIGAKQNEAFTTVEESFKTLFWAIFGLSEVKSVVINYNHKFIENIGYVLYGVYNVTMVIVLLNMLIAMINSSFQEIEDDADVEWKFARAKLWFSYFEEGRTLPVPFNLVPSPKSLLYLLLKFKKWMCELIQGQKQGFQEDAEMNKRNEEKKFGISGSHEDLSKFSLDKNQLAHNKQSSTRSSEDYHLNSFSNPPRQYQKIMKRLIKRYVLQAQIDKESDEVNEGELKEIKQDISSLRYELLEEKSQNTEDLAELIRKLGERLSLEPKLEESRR
TRPC6 inhibitor – inhibitors of mouse TRPC6 channel; HEK293-TRPC6, membrane potential dye, ACh-evoked depolarization; active compounds read low; 310,000 tested, 1.1% active; Q61143; B-score at 10 µM; AID 2553;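 active means B-score under library mean minus 3 SD, initial fluorescence not abnormally high, positive integrated signal ratio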;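 further: B-score derived from integrated fluorescence ratio over the kinetic read; more negative B-score means stronger inhibition of depolarization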
TRPC4 inh – blocks the mouse TRPC4 cation channel; Q9QUQ5; HEK293 TRPC4beta/mu-opioid, DAMGO-evoked Fluo4 calcium flux; active compounds read low; B-score at 10 µM; 300,000 tested, 0.39% active; AID 2247;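 active means B-score over 3 SD under the library average, no early fluorescence shift, positive overall ratio signal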
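Material: HEK293 cells with stable TRPC4beta plus mu-opioid receptor expression / Probe or stimulus: DAMGO in two steps, submaximal then maximal / Compound: single concentration per test compound / Technique: kinetic Fluo4 fluorescence imaging of calcium influx / Read-out: per-well B score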
TRPC4 sel inh 2 – mouse TRPC4 off-target activity of TRPC6 inhibitors, second screen | shares compounds with TRPC6 inhibitor | HEK293 TRPC4/MOR, membrane potential dye fluorescence; channel activated by saturating DAMGO dose | inhibition, % at 10 µM | 920 tested, 42% active | AID 2776;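 active means compounds whose fluorescence signal differed from control wells by over 3 SD, either direction, in both duplicate plates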
TRPC4 spec – tests whether TRPC6 inhibitors also affect mouse TRPC4; shares compounds with TRPC6 inhibitor; HEK293 TRPC4/mu-opioid, membrane potential fluorescence; activity change, negative = inhibition, % at 10 µM; 920 tested, 61% active;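 active means rise or fall in signal beyond 3 SD of buffer-only wells in both replicate plates, either sign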;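 further: integrated kinetic ratio of fluorescence range over baseline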
HEK293 MPD ctr 2-1 – parental HEK293 nonspecific activity of TRPC6 inhibitors, second screen; 920 tested, 31% active; shares compounds with TRPC6 inhibitor; parental HEK293 membrane potential dye fluorescence; maximal acetylcholine challenge after compound addition; signal change vs control, % at 10 µM;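 active means membrane potential signal moving either way by over 3 SD of the maximum-effect control, in both duplicate plates, meaning non-specific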
HEK293 MPD ctr-1 – parental HEK293 nonspecific activity of TRPC6 inhibitors. shares compounds with TRPC6 inhibitor. membrane potential signal change, % at 10 µM. parental HEK293 membrane potential dye fluorescence. 920 tested, 60% active;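 active means membrane potential signal shifting up or down by more than 3 SD of buffer-only wells, on both duplicate plates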
HEK293 MPD ctr-2 – checks TRPC6 modulator effects in parental HEK293 cells | shares compounds with TRPC6 inhibitor | membrane potential dye fluorescence | membrane potential signal change, % at 10 µM | 2,400 tested, 51% active;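 active means membrane potential signal moves up or down beyond 5 SD from buffer-only wells, on both duplicate plates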
HEK293 MPD ctr 2-2 – second check of TRPC6 modulator effects in parental HEK293 cells. shares compounds with TRPC6 inhibitor. membrane potential dye fluorescence; after compound, maximal acetylcholine stimulation. inhibition, % at 10 µM. 2,400 tested, 14% active. AID 488926;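 active means membrane potential signal drops by more than 5 SD from the mean control signal, in both duplicate plates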;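 further: plate controls were acetylcholine ECmax control wells for no effect and buffer only wells for full effect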
TRPC4/MOR mod – selectivity of TRPC6 modulators against mouse TRPC4. shares compounds with TRPC6 inhibitor. HEK293 TRPC4/mu-opioid, membrane potential fluorescence. percent change from control (negative = decrease, positive = increase), % at 10 µM. 2,400 tested, 69% active;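 active means membrane potential signal moved up or down beyond 5 SD of buffer control wells, in both duplicate plates, actives on both sides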;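 further: plate controls were assay buffer wells for no effect and DAMGO maximal-effect wells for full effect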
TRPC4 ctr inh 2 – second selectivity test of TRPC6 modulators against mouse TRPC4 | shares compounds with TRPC6 inhibitor | HEK293 TRPC4/mu-opioid, membrane potential dye fluorescence; stimulated with maximal-effect DAMGO | inhibition, % at 10 µM | 2,400 tested, 55% active | AID 488928;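 active means drop in membrane potential signal beyond 5 SD of the control wells in both duplicate plates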;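 further: TRPC4 counter screen for TRPC6 hits run under conditions tuned for TRPC6 not TRPC4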
TRPC6 inh conf – confirmation of mouse TRPC6 inhibitors | shares compounds with TRPC6 inhibitor | HEK293-TRPC6, membrane potential dye, ACh-evoked depolarization | inhibition, % at 10 µM | 3,300 tested, 43% active | AID 488960;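 active means fluorescence ratio falls more than 5 SD below the full-stimulation control mean, in both duplicate runs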;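 further: integrated fluorescence ratio of peak minus minimum over baseline after agonist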
TRPC6 act confirm – mouse TRPC6 activator confirmation; AID 488961; 2,800 tested, 11% active; activation, % at 10 µM; shares compounds with TRPC6 inhibitor; HEK293-TRPC6 membrane potential dye fluorescence, FDSS;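 active means ratio signal rise beyond 5 SD above unstimulated control wells' mean, seen in both duplicate runs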;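 further: plate controls were buffer EC0 wells for no effect and acetylcholine ECmax response for full effect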
Active calls of the source: *; i = inactive; . = no result shown.

SMILES	Platelet DG rel	TRPC4 act	TRPC4 potent	TRPC6 activator	TRPC6 inhibitor	TRPC4 inh	HEK293 MPD ctr-2	HEK293 MPD ctr 2-2	TRPC4/MOR mod	TRPC4 ctr inh 2	TRPC6 inh conf	TRPC6 act confirm	others
Cc1cc(N2CCOCC2)nc2ccc(NC(=O)CCC(=O)N3CCN(c4ccccc4)CC3)cc12	15	i	i	i	i	i	.	.	.	.	.	.
CC1CCCN(Cc2c(O)ccc3c(=O)c(-c4nc5ccccc5s4)c(N)oc23)C1 (stereo unspecified)	9	i	i	i	-5.8*	i	i	i	i	48%*	i	i
COc1ccc(-c2c(C)nn3c(C)cc(C)nc23)cc1	1	i	i	i	i	i	.	.	.	.	.	.
CCN(CC)c1ccc(/C=N/NC(=O)OC)c(O)c1	.	i	i	i	i	i	.	.	.	.	.	.
COc1cccc(CNCCc2c[nH]c3ccccc23)c1OCc1ccccc1	1	i	i	i	i	i	.	.	.	.	.	.
COc1ccc(/C=C/C(=O)Nc2ccccc2C(=O)NCC(c2ccc(OC)cc2)N(C)C)cc1 (stereo unspecified)	-1	48*	i	i	-6.8*	-7*	.	.	.	.	i	i	TRPC4 sel inh 2=12%*;TRPC4 spec=49%*;HEK293 MPD ctr 2-1=i;HEK293 MPD ctr-1=i
CC[N+](C)(CC)CC(=O)OCC1C(C)C=C(C)CC1C (stereo unspecified)	1	i	i	i	-8.4*	i	.	.	.	.	i	i	TRPC4 sel inh 2=i;TRPC4 spec=i;HEK293 MPD ctr 2-1=i;HEK293 MPD ctr-1=i
O=C(CCNC(=O)c1ccco1)Nc1ccc(F)c(Cl)c1	5	i	i	i	i	i	.	.	.	.	.	.
O=C1c2cnc3ncnn3c2CC2c3ccccc3CCN12 (stereo unspecified)	1	i	i	i	-5*	i	-105%*	i	-20%*	i	i	i
C#Cc1ccc([C@H]2C=C(C(=O)NCc3ccccc3)O[C@@H](OCc3ccc(CO)cc3)C2)cc1	-2	i	i	i	i	i	.	.	.	.	.	.
CCOc1cc(C(=S)N2CCC(O)CC2)ccc1OS(=O)(=O)c1ccc(Br)cc1	2	i	i	i	-8.4*	i	.	.	.	.	i	i	TRPC4 sel inh 2=i;TRPC4 spec=i;HEK293 MPD ctr 2-1=i;HEK293 MPD ctr-1=i
CCN(CC)CCC(O)(c1ccccc1)C1CCCCC1 (stereo unspecified)	10	i	i	i	i	i	.	.	.	.	.	.
Cc1cc(C)n(-c2nc(SCCN(C)C)c3c4c(sc3n2)COC(C)(C)C4)n1	-1	i	i	i	-9.8*	i	.	.	.	.	57%*	i	TRPC4 sel inh 2=48%*;TRPC4 spec=-15%*;HEK293 MPD ctr 2-1=i;HEK293 MPD ctr-1=-304%*
O=c1c([N+](=O)[O-])c(NCCN2CCCCCC2)c2ccccc2n1-c1ccccc1	0	i	i	i	-6.3*	i	i	i	-16%*	80%*	50%*	i
O=S(=O)(NC(=S)NC1CCCCC1)c1ccccc1	8	i	i	i	i	i	.	.	.	.	.	.
COc1ccc(Nc2nnc(-c3ccc(C(=O)NCCO)cc3)c3ccccc23)cc1	5	i	i	i	i	i	.	.	.	.	.	.
CN(CCC(=O)c1ccccc1)CCC(=O)c1ccccc1	3	i	i	i	-5.3*	i	i	i	10%*	i	i	.
Cn1c(CNc2nc3ccccc3n2CCN2CCCCC2)nc2ccccc21	13	i	i	i	-6.5*	i	i	i	i	72%*	44%*	i
Cn1c2c(c(=O)n1-c1ccccc1)CSCC2	-8	i	i	i	i	i	.	.	.	.	.	.
COCCNc1c2c(nc3c(-c4ccccc4)c(C)nn13)CCCC2	-1	i	i	i	i	i	.	.	.	.	.	.
CC(=O)Oc1cc2c3c(c1)/C(=C1/SC(=S)NC1=O)C(=O)N3C(C)(C)C=C2C	13	i	i	i	-5.7*	i	-112%*	i	-28%*	83%*	58%*	i
COc1ccc(-c2nc(CS(=O)CC(=O)NC3CCC(C)CC3)c(C)o2)cc1OC (stereo unspecified)	-16	i	i	i	-6.2*	i	i	i	13%*	29%*	71%*	.
O=c1c(Cl)c(NCc2ccccc2Cl)cnn1C12CC3CC(CC(C3)C1)C2	-1	i	i	i	i	i	.	.	.	.	.	.
O=C(CCN1CCOCC1)N1c2ccccc2Sc2ccc(Cl)cc21	3	i	i	i	-5.2*	i	i	75%*	14%*	i	50%*	.
CN(Cc1ccccc1)Cc1c[nH]c2ccccc12	7	i	i	i	i	i	.	.	.	.	.	.
Cc1ccc(C)c(N2CCN(C(=O)CCCOc3cc(=O)n(C)c4ccccc34)CC2)c1	4	i	i	i	-6.2*	i	139%*	i	30%*	i	55%*	.
